From ChEMBL document CHEMBL5661985, “In silico design of novel probes for the atypical opioid receptor MRGPRX2” (Nat Chem Biol, 2017) come the findings set out here.

Calls of active or inactive are those of the source. The rule behind the calls is not given here. Some results are limits rather than exact numbers.

The target of test [1] is T1, Mas-related G-protein coupled receptor member X2 (Homo sapiens) (UniProt Q96LB1).
T1 sequence (whole entry): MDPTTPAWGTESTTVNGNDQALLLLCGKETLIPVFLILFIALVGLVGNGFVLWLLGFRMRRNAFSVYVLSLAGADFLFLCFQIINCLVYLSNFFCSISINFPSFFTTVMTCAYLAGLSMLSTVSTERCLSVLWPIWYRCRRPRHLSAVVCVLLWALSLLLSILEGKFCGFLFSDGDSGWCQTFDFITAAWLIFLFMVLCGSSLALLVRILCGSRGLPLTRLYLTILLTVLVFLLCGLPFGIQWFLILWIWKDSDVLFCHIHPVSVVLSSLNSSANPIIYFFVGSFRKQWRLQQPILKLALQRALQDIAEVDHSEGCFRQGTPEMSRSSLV
In words: Agonist activity at MRGPRX2 receptor in human LAD2 cells assessed as increase in degranulation incubated for 30 mins by beta-hexosaminidase assay. It is filed as functional, cell-based. The note with it: filed as agonist. The gist of the method: (§1)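 β-Hexosaminidase release: LAD2 cells in fresh medium 18 h, washed in Tyrode's buffer pH 7.4, 10,000 cells/well; drug (single concentration or 8-point curve) added in triplicate, 30 min 37°C; supernatant and Triton X-100 lysate each reacted with NAG in citrate pH 4.5 for 90 min 37°C, stopped with carbonate pH 10, A405; % release = released/total ×100, minus vehicle.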

Test [2] has as its target Kappa-type opioid receptor (Homo sapiens, UniProt P41145). In words: Displacement of [3H]-Diprenorphine from KOR (unknown origin). On the technique in general: Loss of bound radioactivity is the signal in a displacement assay; it reports binding, not function.
For test [3], the target named is T1, Mas-related G-protein coupled receptor member X2 (Homo sapiens). In words: Agonist activity at N-terminal Flag-tagged human MRGPRX2 receptor expressed in tetracycline-induced HEK-T cells assessed as increase in intracellular calcium release by FLIPR assay. The test is classed as functional, cell-based. The note with it: HEK-T cell, filed as agonist. A digest of the protocol: (§2)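 FLIPR calcium: FLP-IN/T-REX HEK-293-T stable line with N-terminal FLAG codon-optimized receptor, induced 24 h with 1 μg/mL tetracycline in 1% dialyzed FBS (uninduced cells as control); FLIPR calcium dye plus 2.5 mM probenecid 1 h 37°C; 10 s baseline, then drug in HBSS/20 mM HEPES/probenecid pH 7.4, 16-point curve 10 μM to 0.003 nM; fluorescence 120 s; fold over basal, n=3 triplicate.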
(A change in cytosolic calcium serves as a functional read-out for many receptors and channels.)

Test [4] shares this target. In words: Agonist activity at MRGPRX2 receptor in human LAD2 cells assessed as increase in degranulation incubated for 30 mins in presence of naloxone by beta-hexosaminidase assay. It is filed as functional, cell-based. The gist of the method:
as §1

Test [5] deals with T2, Mas-related G-protein coupled receptor member X2 (Homo sapiens, UniProt Q96LB1).
T2 sequence (Q96LB1 whole entry): T1 sequence (whole entry)
In words: Agonist activity at MRGPRX2 (unknown origin) expressed in HTLA cells assessed as induction of beta-arrestin 2 recruitment incubated for 18 to 24 hrs by PRESTO-Tango assay. It is filed as functional, cell-based. Background: Activated receptors often draw arrestin, which recruitment assays turn into a signal.

In test [6] the target is T1, Mas-related G-protein coupled receptor member X2 (Homo sapiens). In words: Agonist activity at MRGPRX2 receptor in human LAD2 cells transfected with MRGPRX2 siRNA assessed as increase in degranulation incubated for 30 mins by beta-hexosaminidase assay. The test is classed as functional, cell-based. The gist of the method:
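LAD2 cells (1.2 million/well) transfected with 25 nM MRGPRX2 siRNA pool or non-targeting pool, 72 h; 200,000 cells taken for β-hexosaminidase assay with EC80 concentration of agonist, 30 min 37°C; knockdown checked by qRT-PCR on 1 million cells; fold change % degranulation versus DMSO; two-way ANOVA with Sidak test.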

Test [7] has as its target T2, Mas-related G-protein coupled receptor member X2. In words: Agonist activity at N-terminal Flag-tagged human MRGPRX2 receptor expressed in tetracycline-induced FLP-IN/T-REX 293 cells assessed as increase in intracellular calcium release by FLIPR assay. The test is classed as functional, cell-based.
The target of test [8] is Mu-type opioid receptor (Homo sapiens, UniProt P35372). In words: Displacement of [3H]-DAMGO from MOR (unknown origin).
The target in test [9] is Delta-type opioid receptor (Homo sapiens, UniProt P41143). In words: Displacement of [3H]-Naltrindole from DOR (unknown origin).
Test [10] has as its target T1, Mas-related G-protein coupled receptor member X2 (Homo sapiens). In words: Agonist activity at MRGPRX2 receptor in human LAD2 cells assessed as increase in intracellular calcium release by FLIPR assay. It is filed as functional, cell-based. The note with it: filed as agonist. A digest of the protocol: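 LAD2 human mast cells seeded 50,000/well in Tyrode's buffer with calcium dye, 1 h before drug; 10 s baseline, drug added, fluorescence followed 120 s; expressed as fold calcium release over baseline; n=3 in triplicate.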

Test [11] shares this target. In words: Agonist activity at N-terminal Flag-tagged human MRGPRX2 receptor expressed in HEK-T cells assessed as increase in intracellular calcium release by FLIPR assay. The test is classed as functional, cell-based. The note with it: HEK-T cell. The gist of the method:
as §2

For test [12] the target is unchanged. In words: Agonist activity at MRGPRX2 receptor in human LAD2 cells assessed as increase in degranulation at 10 uM incubated for 30 mins in presence of IgE by beta-hexosaminidase assay relative to control. The test is classed as functional, cell-based. To be noted: filed as agonist. A digest of the protocol:
as §1

Test [13] has the same target. In words: Agonist activity at MRGPRX2 receptor in human LAD2 cells assessed as increase in degranulation at 10 uM incubated for 30 mins by beta-hexosaminidase assay relative to control. It is filed as functional, cell-based. To be noted: filed as agonist. A digest of the protocol:
as §1

For test [14], the target named is D(4) dopamine receptor (Homo sapiens) (UniProt P21917). In words: Agonist activity at DRD4 receptor (unknown origin). It is filed as functional. A digest of the protocol:
(§3)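 PRESTO-Tango β-arrestin2 recruitment; HTLA cells (HEK-T stably expressing β-arrestin2-TEV and tTA-dependent luciferase) transfected by calcium phosphate with receptor-Tango construct, replated next day at 20,000 cells/well; compounds in HBSS/20 mM HEPES/0.3% BSA pH 7.4, 18–24 h; Bright-Glo luminescence after 15 min RT, read as RLU; ≥2-fold over basal scored active.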

Test [15] addresses 5-hydroxytryptamine receptor 2A (Homo sapiens) (UniProt P28223). In words: Agonist activity at HTR2 receptor (unknown origin). The test is classed as functional. The gist of the method:
as §3

Test [16] addresses Proteinase-activated receptor 2 (Homo sapiens) (UniProt P55085). In words: Agonist activity at F2R-L1 receptor (unknown origin). The gist of the method:
as §3

Test [17] deals with Prosaposin receptor GPR37 (Homo sapiens) (UniProt O15354). In words: Agonist activity at GPR37 receptor (unknown origin). It is filed as functional. A digest of the protocol: as §3
For test [18], the target named is Cannabinoid receptor 2 (Homo sapiens) (UniProt P34972). In words: Agonist activity at CNR2 receptor (unknown origin). It is filed as functional. The gist of the method:
as §3

Test [19] concerns the target G-protein coupled receptor 15 (Homo sapiens) (UniProt P49685). In words: Agonist activity at GPR15 receptor (unknown origin). It is filed as functional. The gist of the method:
as §3

Test [20] has as its target Alpha-1A adrenergic receptor (Homo sapiens) (UniProt P35348). In words: Agonist activity at ADRA1A receptor (unknown origin). It is filed as functional. A digest of the protocol:
as §3

Test [21] deals with Glucagon-like peptide 1 receptor (Homo sapiens) (UniProt P43220). In words: Agonist activity at GLP1R (unknown origin). The test is classed as functional. The gist of the method: as §3
Test [22] deals with Glucose-dependent insulinotropic receptor (Homo sapiens) (UniProt Q8TDV5). In words: Agonist activity at GPR119 receptor (unknown origin). It is filed as functional. The gist of the method: as §3
The target of test [23] is Pituitary adenylate cyclase-activating polypeptide type I receptor (Homo sapiens) (UniProt P41586). In words: Agonist activity at ADCYAP1 receptor (unknown origin). A digest of the protocol: as §3
Test [24] deals with Lutropin-choriogonadotropic hormone receptor (Homo sapiens) (UniProt P22888). In words: Agonist activity at LHCGR (unknown origin). It is filed as functional. A digest of the protocol: as §3
In test [25] the target is Beta-3 adrenergic receptor (Homo sapiens) (UniProt P13945). In words: Agonist activity at ADRB3 receptor (unknown origin). It is filed as functional. The gist of the method: as §3
In test [26] the target is T1, Mas-related G-protein coupled receptor member X2 (Homo sapiens). In words: Agonist activity at N-terminal Flag-tagged human MRGPRX2 receptor expressed in tetracycline-induced FLP-IN/T-REX 293 cells assessed as increase in intracellular calcium release <100 uM by FLIPR assay. It is filed as functional, cell-based. The note with it: filed as agonist. A digest of the protocol:
as §2

Test [27] concerns the target Alpha-2C adrenergic receptor (Homo sapiens) (UniProt P18825). In words: Agonist activity at ADRA2C receptor (unknown origin). A digest of the protocol: as §3
Test [28] has as its target Gastrin-releasing peptide receptor (Homo sapiens) (UniProt P30550). In words: Agonist activity at GRPR (unknown origin). It is filed as functional. A digest of the protocol:
as §3

Test [29] concerns the target Alpha-1D adrenergic receptor (Homo sapiens) (UniProt P25100). In words: Agonist activity at ADRA1D receptor (unknown origin). It is filed as functional. The gist of the method: as §3
Test [30] has as its target Beta-1 adrenergic receptor (Homo sapiens) (UniProt P08588). In words: Agonist activity at ADRB1 receptor (unknown origin). It is filed as functional. The gist of the method: as §3
Test [31] concerns the target 5-hydroxytryptamine receptor 1A (Homo sapiens) (UniProt P08908). In words: Agonist activity at HTR1A receptor (unknown origin). The test is classed as functional. A digest of the protocol: as §3
Test [32] has as its target Muscarinic acetylcholine receptor M2 (Homo sapiens) (UniProt P08172). In words: Agonist activity at CHRM2 receptor (unknown origin). It is filed as functional. The gist of the method:
as §3

The target in test [33] is Alpha-1B adrenergic receptor (Homo sapiens) (UniProt P35368). In words: Agonist activity at ADRA1B receptor (unknown origin). It is filed as functional. The gist of the method:
as §3

For test [34], the target named is T1, Mas-related G-protein coupled receptor member X2 (Homo sapiens). In words: Agonist activity at MRGPRX2 (unknown origin) expressed in HTLA cells assessed as induction of beta-arrestin 2 recruitment <100 uM incubated for 18 to 24 hrs by PRESTO-Tango assay. The test is classed as functional, cell-based. The note with it: filed as agonist, time 18-24 hrs. A digest of the protocol: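 β-arrestin2 recruitment by PRESTO-Tango: HTLA cells transiently transfected (calcium phosphate) with codon-optimized MRGPRX2-Tango (WT or point mutant) or MRGPRB2-Tango, plated next day 20,000 cells/well on poly-L-lysine; drug in HBSS/20 mM HEPES/0.3% BSA pH 7.4 for 18–24 h; Bright-Glo luminescence (RLU); curves n=3 in triplicate, mutants n=4 in triplicate.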

Test [35] concerns the target Type-1 angiotensin II receptor (Homo sapiens) (UniProt P30556). In words: Agonist activity at AGTR1 receptor (unknown origin). It is filed as functional. A digest of the protocol: as §3
For test [36], the target named is Melanin-concentrating hormone receptor 2 (Homo sapiens) (UniProt Q969V1). In words: Agonist activity at MCHR2 receptor (unknown orgini). It is filed as functional. A digest of the protocol:
as §3

Sequence of Mu-type opioid receptor (P35372 whole entry): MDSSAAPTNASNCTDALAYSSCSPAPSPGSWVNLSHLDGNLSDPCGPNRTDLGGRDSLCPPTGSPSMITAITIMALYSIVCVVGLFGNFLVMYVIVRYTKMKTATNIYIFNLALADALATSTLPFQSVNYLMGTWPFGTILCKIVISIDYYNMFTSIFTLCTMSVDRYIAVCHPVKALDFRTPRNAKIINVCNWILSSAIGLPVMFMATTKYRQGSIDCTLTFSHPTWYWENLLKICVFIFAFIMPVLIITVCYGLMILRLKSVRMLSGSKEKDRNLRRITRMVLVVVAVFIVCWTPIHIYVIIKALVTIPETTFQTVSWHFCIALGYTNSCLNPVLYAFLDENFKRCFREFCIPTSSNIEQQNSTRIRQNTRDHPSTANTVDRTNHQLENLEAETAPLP
Sequence of Kappa-type opioid receptor (P41145 whole entry): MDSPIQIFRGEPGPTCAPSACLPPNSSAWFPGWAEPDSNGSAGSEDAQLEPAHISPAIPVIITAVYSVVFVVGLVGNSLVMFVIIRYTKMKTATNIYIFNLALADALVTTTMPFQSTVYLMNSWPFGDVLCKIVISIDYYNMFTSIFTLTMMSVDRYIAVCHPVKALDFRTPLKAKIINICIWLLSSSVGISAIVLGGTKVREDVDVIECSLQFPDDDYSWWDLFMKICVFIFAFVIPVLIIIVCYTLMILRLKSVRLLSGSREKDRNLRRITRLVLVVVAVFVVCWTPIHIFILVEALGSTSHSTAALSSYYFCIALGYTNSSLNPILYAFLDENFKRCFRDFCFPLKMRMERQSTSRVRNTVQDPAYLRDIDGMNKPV
Sequence of Delta-type opioid receptor (P41143 whole entry): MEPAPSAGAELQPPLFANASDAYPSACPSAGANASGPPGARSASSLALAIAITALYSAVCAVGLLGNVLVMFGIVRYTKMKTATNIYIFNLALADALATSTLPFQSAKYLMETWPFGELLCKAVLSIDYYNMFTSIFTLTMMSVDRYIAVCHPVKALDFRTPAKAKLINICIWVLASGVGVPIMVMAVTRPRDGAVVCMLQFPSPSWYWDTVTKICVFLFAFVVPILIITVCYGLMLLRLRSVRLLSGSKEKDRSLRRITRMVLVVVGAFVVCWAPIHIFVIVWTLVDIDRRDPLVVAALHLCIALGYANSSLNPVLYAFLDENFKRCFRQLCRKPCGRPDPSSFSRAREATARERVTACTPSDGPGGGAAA
Sequence of 5-hydroxytryptamine receptor 2A (Homo sapiens) (P28223 whole entry): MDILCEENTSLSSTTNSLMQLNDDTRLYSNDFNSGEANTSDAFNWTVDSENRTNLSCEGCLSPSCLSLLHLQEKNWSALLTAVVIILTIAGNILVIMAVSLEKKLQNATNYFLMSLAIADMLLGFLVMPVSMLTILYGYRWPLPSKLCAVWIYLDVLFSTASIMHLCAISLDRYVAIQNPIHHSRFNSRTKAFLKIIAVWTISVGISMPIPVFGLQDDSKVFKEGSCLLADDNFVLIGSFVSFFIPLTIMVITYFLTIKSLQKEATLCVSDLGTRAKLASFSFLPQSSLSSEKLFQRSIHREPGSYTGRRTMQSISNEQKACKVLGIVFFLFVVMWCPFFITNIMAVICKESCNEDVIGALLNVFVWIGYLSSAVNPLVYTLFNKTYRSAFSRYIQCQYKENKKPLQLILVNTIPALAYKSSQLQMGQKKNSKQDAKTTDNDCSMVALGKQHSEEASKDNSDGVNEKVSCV
Sequence of Cannabinoid receptor 2 (Homo sapiens) (P34972 whole entry): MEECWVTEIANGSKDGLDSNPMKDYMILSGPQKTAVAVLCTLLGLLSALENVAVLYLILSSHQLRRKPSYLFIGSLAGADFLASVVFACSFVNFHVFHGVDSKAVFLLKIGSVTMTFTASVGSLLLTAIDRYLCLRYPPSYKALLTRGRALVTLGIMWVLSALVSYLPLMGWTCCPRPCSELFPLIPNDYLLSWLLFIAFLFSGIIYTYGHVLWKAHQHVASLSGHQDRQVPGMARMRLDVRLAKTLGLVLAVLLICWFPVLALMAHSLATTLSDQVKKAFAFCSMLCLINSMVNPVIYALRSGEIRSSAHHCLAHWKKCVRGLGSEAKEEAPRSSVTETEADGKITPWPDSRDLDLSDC
Sequence of D(4) dopamine receptor (Homo sapiens) (P21917 whole entry): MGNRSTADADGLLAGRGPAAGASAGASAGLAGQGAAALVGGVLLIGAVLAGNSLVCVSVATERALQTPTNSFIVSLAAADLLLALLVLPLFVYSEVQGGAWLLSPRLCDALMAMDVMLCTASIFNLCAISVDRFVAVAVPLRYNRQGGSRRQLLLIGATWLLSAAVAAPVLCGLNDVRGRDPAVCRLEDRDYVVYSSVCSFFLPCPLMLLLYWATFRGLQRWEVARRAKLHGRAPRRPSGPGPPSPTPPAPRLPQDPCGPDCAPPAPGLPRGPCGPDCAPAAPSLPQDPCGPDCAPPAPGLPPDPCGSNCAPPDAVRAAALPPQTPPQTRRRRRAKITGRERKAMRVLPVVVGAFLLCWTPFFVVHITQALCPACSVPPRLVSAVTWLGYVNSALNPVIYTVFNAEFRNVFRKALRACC
Sequence of Glucose-dependent insulinotropic receptor (Homo sapiens) (Q8TDV5 whole entry): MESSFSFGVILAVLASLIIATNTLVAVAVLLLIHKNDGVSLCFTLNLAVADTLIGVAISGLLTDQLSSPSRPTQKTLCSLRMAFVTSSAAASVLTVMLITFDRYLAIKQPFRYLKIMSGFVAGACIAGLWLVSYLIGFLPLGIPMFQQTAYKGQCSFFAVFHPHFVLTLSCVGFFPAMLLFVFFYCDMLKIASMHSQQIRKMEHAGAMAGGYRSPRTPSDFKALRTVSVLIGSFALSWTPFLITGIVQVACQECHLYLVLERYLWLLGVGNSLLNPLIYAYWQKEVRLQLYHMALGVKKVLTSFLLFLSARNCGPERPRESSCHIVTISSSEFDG
Sequence of Melanin-concentrating hormone receptor 2 (Homo sapiens) (Q969V1 whole entry): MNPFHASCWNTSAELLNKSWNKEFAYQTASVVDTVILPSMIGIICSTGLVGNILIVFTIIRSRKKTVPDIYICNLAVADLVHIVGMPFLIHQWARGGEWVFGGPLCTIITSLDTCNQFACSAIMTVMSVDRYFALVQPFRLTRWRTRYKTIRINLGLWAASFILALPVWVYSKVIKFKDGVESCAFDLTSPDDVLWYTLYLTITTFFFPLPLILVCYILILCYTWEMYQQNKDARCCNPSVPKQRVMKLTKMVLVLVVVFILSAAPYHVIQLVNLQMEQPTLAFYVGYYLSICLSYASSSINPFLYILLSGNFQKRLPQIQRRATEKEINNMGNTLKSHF
Sequence of Beta-1 adrenergic receptor (Homo sapiens) (P08588 whole entry, looked up): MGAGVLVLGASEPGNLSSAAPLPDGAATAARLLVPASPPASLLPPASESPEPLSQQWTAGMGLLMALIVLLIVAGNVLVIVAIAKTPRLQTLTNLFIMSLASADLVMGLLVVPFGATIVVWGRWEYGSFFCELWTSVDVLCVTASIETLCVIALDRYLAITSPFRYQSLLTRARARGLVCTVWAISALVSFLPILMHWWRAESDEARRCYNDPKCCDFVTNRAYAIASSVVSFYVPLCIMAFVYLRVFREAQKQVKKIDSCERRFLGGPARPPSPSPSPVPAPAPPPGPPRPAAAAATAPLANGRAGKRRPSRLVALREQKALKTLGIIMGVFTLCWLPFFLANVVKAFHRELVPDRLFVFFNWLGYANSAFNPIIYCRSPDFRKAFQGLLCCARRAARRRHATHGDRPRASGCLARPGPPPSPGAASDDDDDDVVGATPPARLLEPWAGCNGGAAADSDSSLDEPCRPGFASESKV
Sequence of Lutropin-choriogonadotropic hormone receptor (Homo sapiens) (P22888 whole entry): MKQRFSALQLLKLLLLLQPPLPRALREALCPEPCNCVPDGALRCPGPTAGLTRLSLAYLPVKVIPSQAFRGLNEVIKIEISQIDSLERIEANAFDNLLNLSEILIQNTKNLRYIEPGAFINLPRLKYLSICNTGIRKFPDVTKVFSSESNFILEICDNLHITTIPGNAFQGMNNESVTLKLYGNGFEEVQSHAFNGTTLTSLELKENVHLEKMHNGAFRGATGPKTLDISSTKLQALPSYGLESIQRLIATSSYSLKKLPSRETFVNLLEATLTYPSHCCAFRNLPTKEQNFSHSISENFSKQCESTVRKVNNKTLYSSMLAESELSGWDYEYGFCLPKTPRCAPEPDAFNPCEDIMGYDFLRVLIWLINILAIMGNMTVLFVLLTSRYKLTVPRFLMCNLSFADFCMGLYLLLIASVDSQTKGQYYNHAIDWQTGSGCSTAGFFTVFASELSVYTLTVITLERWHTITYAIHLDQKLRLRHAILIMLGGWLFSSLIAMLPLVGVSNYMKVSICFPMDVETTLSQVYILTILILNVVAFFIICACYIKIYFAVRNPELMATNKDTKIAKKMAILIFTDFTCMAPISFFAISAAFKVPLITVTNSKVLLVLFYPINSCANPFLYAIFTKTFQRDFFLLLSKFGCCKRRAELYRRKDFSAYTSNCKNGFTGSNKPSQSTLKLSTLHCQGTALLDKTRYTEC
Sequence of Prosaposin receptor GPR37 (Homo sapiens) (O15354 whole entry): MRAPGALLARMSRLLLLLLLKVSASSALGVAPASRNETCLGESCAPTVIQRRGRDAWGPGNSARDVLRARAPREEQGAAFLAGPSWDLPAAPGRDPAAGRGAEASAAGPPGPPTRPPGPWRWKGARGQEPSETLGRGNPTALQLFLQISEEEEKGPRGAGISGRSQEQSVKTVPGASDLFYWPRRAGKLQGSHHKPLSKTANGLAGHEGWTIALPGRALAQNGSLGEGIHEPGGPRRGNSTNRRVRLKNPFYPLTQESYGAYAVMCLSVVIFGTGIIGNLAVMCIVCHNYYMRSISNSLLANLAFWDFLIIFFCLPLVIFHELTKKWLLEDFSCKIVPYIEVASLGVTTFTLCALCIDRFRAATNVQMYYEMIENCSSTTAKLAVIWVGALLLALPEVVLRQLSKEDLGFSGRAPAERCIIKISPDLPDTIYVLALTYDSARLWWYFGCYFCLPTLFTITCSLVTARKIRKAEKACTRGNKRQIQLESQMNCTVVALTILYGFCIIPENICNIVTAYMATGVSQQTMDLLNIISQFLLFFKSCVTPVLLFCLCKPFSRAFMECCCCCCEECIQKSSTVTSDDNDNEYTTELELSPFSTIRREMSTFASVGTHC

As a reminder, the Ki is the equilibrium dissociation constant of an inhibitor or competing ligand from its target. Low values mean tighter binding, high ones weaker binding. In the case of `CN1CCC2(c3cccc(O)c3)Cc3nc4ccccc4cc3CC2C1` (racemic), the result in test [1], in test [3] and in test [10] was Active. The EC50 in test [2] is 88.7 µM; in test [5] (read-out: pEC50 (converted)), 1.82 µM; in test [7] (read-out: EC50), 0.74 µM; in test [7] (read-out: pEC50 (converted)), 0.646 µM; in [8] it was 0.324 µM; in test [9], 0.0131 µM. Moreover, the Ki in test [2] turned out to be 22 µM; in [8] it was 0.239 µM; in [9], 0.00294 µM. The result in test [4], in test [6] and in test [11] was inactive. The Activity in test [12] and in test [13] was 70% throughout.
Regarding `CN(C)[C@H]1CCN(c2cc(-c3ccccc3)nc3ccnn23)C1` [(S)-ZINC-3573], the outcome in test [14], in [15], in test [16], in test [17], in [18] and in [19] was inactive. Also, the result in test [20], in test [21], in [22], in test [23], in [24] and in [25] was inactive. For the same compound, the outcome in [27], in [28], in test [29], in test [30], in test [31] and in [32] was inactive. For the same compound, the result in test [33], in test [35] and in test [36] was inactive. Also, the EC50 in test [5] (read-out: EC50) was above 100 µM. Besides, the outcome in [26] and in test [34] was Active.
